Assay results published in ChEMBL document CHEMBL5325460, “Versatile anti-infective properties of pyrido- and dihydropyrido[2,3-d]pyrimidine-based compounds” (Bioorg Med Chem, 2023).

Columns and labels:
[1] = biological target: Human immunodeficiency virus type 1 reverse transcriptase (Human immunodeficiency virus 1, UniProt Q72547); assay: Inhibition of wild type HIV-1 reverse transcriptase RNase-associated RNase H activity using RNA/DNA template-primer as substrate
How it was run: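 RNase H activity of wild-type RT, run independently of RDDP, with RDS1759 as positive control. Assays in triplicate; IC50 reported ± error.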

[2] = tested on: Leishmania major; assay: Antileishmanial activity against Leishmania major amastigotes infected in mouse macrophages assessed as parasite growth inhibition measured after 72 hrs by MTT based ELISA reader analysis; assay type: functional, organism-based; conditions: Macrophage
How it was run: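 L. major promastigotes from a patient isolate; amastigotes from infected BALB/c mice, grown inside mouse macrophages. Viable parasites read by MTT absorbance at 570 nm.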

[3] = Cytotoxicity against African green monkey Vero cells assessed as reduction in cell viability measured after 3 days by MTT assay; assay type: toxicity, cell-based; conditions: chlorocebus sabaeus, time 3 day
How it was run: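 Vero cells held 3 days with graded doses in RPMI 1640 with 5% FBS. Viability read by MTT colorimetry at 540 nm. CC50 from concentration–response curves against untreated controls; means of at least three independent experiments.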

[4] = Selectivity index, ratio of CC50 for cytotoxicity against African green monkey Vero cells to IC50 for antiparasitic activity against Toxoplasma gondii RH tachyzoites infected in African monkey Vero cells; assay type: toxicity, cell-based; conditions: read-out: Ratio CC50/IC50
How it was run: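 SI = Vero CC50 (3-day MTT, 540 nm read) divided by T. gondii RH IC50 (Vero host cells, microscopic count of infected cells); both values from concentration–response curves at 72 h.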

[5] = tested on: Toxoplasma gondii; assay: Antiparasitic activity against Toxoplasma gondii RH tachyzoites infected in African green monkey Vero cells assessed as parasitic growth inhibition incubated for 72 hrs by inverted microscopic analysis; assay type: functional, organism-based
How it was run: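 RH-strain tachyzoites grown on Vero host cells in RPMI 1640 with 10% FBS and exposed to a range of concentrations, with atovaquone as positive control. Infected cells counted under an inverted microscope; inhibition % = (1 − infected treated / infected control) × 100. IC50 from concentration–response curves at 72 h; means of at least three independent experiments.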

[6] = tested on: Leishmania major; assay: Antileishmanial activity against Leishmania major promastigotes assessed as parasite growth inhibition measured after 72 hrs by MTT based ELISA reader analysis

| SMILES | IC50 [1] [µM] | IC50 [2] [µM] | CC50 at 72 h [3] [µM] | selectivity ratio [4] | IC50 [5] [µM] | IC50 [6] [µM] |
| --- | --- | --- | --- | --- | --- | --- |
| O=C1C2=C(Nc3[nH]c(=O)[nH]c(=O)c3C2c2ccc(O)c(O)c2)c2ccccc21 (stereo unspecified) | 11.2 | > 33.3 | 7.03 | 0.7 | 9.99 | > 33.3 |
| COc1cc(C2C3=C(Nc4[nH]c(=O)[nH]c(=O)c42)c2ccccc2C3=O)cc(Br)c1OC (stereo unspecified) | – | 16.4 | 0.5 | 0.69 | 0.73 | > 25.9 |
| O=C1C2=C(Nc3[nH]c(=O)[nH]c(=O)c3C2c2cccc(Br)c2)c2ccccc21 (stereo unspecified) | – | 36.5 | 16.1 | 1.42 | 11.4 | 11.6 |
| COc1ccc(C2C3=C(Nc4[nH]c(=O)[nH]c(=O)c42)c2ccccc2C3=O)cc1O (stereo unspecified) | > 100 | 21.3 | 8.99 | 0.79 | 11.4 | > 32.1 |
| COc1cc(-c2c3c(nc4[nH]c(=O)[nH]c(=O)c24)-c2ccccc2C3=O)cc(Br)c1OC | – | 16.2 | 2.31 | 1.24 | 1.87 | 26 |
| COc1cc(-c2c3c(nc4[nH]c(=O)[nH]c(=O)c24)-c2ccccc2C3=O)cc(OC)c1OC | – | 5.8 | 2.02 | 0.97 | 2.09 | > 29 |
| O=C1C2=C(Nc3[nH]c(=O)[nH]c(=O)c3C2c2ccc(O)cc2)c2ccccc21 (stereo unspecified) | > 100 | 22 | 3.95 | 0.2 | 20 | > 34.8 |
| COc1ccc(C2C3=C(Nc4[nH]c(=O)[nH]c(=O)c42)c2ccccc2C3=O)cc1C (stereo unspecified) | – | 22.2 | 2.89 | 0.3 | 9.81 | > 32.3 |
| C[C@@H]1[C@H](O)[C@@H](C)/C=C/C=C/C=C/C=C/C=C/C=C/C=C/[C@H](O[C@@H]2O[C@H](C)[C@@H](O)[C@H](N)[C@@H]2O)C[C@@H]2O[C@](O)(C[C@@H](O)C[C@@H](O)[C@H](O)CC[C@@H](O)C[C@@H](O)CC(=O)O[C@H]1C)C[C@H](O)[C@H]2C(=O)O [AMPHOTERICIN B] | – | – | – | – | – | 0.83 |
| COc1cc(C2C3=C(Nc4[nH]c(=O)[nH]c(=O)c42)c2ccccc2C3=O)ccc1O (stereo unspecified) | > 100 | 21.3 | 6.16 | 0.74 | 8.35 | 35.4 |
| CCOC(=O)C(=O)CC(=O)/C=C/c1cccn1Cc1ccccc1Cl | 8.7 | – | – | – | – | – |
| COc1ccc(C2C3=C(Nc4[nH]c(=O)[nH]c(=O)c42)c2ccccc2C3=O)cc1F (stereo unspecified) | – | 16.9 | 7.16 | 0.74 | 9.71 | 7.16 |
